Assay outcomes (PubChem)
Most compounds without a hit are left out; they make up all but 1.3% or so of the library.
G6PDH counter: inhibits Leuconostoc G6PDH, flagging false hits in G6PDH-based assays; Purified L. mesenteroides G6PDH, diaphorase/resazurin coupled fluorescence, 45 min; inhibition, % at 5 µM; hit rate 0.12% among 200,000; AID 1020; in the data active = inhibition above about 50%
HKDC1 inh: HKDC1 (human) hexokinase inhibition; AID 493160; hit rate 0.16% among 340,000; recombinant HKDC1, G6PDH/diaphorase resazurin coupled fluorescence; inhibition, % at 20 µM; Q2TB90;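 active = inhibition above about 35% when tested at 20 µM, limit read from the data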;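 also: plate controls were DMSO wells with enzyme for no effect and DMSO wells lacking enzyme for full effect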
Target sequence (Q2TB90 whole entry, looked up): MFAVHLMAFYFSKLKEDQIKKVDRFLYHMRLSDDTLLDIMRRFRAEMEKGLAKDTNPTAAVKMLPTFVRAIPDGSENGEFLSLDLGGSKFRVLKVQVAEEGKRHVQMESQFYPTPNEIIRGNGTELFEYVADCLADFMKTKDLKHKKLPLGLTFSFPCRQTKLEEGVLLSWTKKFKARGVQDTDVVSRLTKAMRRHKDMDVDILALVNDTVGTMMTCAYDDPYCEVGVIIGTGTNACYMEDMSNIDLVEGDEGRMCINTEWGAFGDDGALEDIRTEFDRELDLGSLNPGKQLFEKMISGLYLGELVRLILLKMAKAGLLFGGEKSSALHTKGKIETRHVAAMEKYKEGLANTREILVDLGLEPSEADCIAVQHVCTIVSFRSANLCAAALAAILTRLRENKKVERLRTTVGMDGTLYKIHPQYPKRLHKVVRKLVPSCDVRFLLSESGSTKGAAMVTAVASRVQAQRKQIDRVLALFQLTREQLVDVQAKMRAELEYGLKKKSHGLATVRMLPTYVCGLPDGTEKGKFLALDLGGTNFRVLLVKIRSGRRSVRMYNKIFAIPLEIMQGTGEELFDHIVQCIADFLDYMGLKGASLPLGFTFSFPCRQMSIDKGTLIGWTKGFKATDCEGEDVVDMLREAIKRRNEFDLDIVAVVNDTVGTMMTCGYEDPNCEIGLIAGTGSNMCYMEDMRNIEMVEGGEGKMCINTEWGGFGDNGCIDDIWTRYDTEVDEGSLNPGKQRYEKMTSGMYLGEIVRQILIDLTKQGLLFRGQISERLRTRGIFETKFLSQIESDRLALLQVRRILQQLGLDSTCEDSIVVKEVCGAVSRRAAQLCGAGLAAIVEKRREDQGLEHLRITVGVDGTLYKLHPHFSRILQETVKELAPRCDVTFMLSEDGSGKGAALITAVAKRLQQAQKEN
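Assay system – recombinant HKDC1 (HK5) hexokinase enzyme, produced in-house · Input – HKDC1 at 5 µg/mL · Reagent – glucose plus 1 mM ATP as hexokinase substrates · Timing – 90 min reaction incubation at room temperature, dark · Measured by – G6PDH/diaphorase-coupled fluorescence, 1 mM NADP, 100 µM resazurin, 525/613 nm · Benchmarks – DMSO-enzyme wells negative, buffer-substituted wells positive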
TbHK1 inh: T. brucei hexokinase 1 inhibition | inhibition, % at 10 µM | hit rate 0.11% among 220,000 | recombinant TbHK1, G6PDH-coupled NADH A340;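 active = inhibition of 50% or more in the single-dose primary screen; inactive = inhibition below 50%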
Diaph inh CS: diaphorase inhibition or chemical oxidation counter-screen; inhibition, % at 20 µM; diaphorase resazurin-to-resorufin fluorescence, NADH, 16 min; bacterial (C. kluyveri) enzyme, not human; hit rate 0.69% among 190,000;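 active = primary screen inhibition at 20 µM above a set limit, cut at about 50% in these data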;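 also: plate controls were DMSO with full reaction for no effect and wells lacking NADH for full effect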
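controls = No-NADH positive control and DMSO neutral control | system = Clostridium kluyveri diaphorase enzyme | timing = reaction incubation of 16 min at room temperature | signal = resorufin fluorescence 544/590 nm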
PfG6PD inh: PfG6PD (Plasmodium falciparum) enzyme inhibition | PfGluPho enzyme, NADPH resazurin-diaphorase fluorescence | inhibition, % at 20 µM | hit rate 0.78% among 350,000;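 active = inhibition reaching at least a set limit at 20 µM in the primary screen, cut at about 59% in these data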;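 also: 0% = DMSO wells with substrate and 100% = DMSO wells lacking glucose-6-phosphate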
PfG6PD confirm: confirmation of Plasmodium falciparum G6PD inhibitors. recombinant PfGluPho, NADPH-diaphorase-resazurin fluorescence. shares compounds with PfG6PD inh. inhibition, % at 20 µM. hit rate 34% among 2,400;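 active = inhibition of at least 50% at 20 µM in any single replicate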;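 also: 0% = DMSO with substrate and 100% = DMSO lacking glucose-6-phosphate substrate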
Diaphorase 10uM: diaphorase inhibition or oxidation at 10 uM NADPH; shares compounds with PfG6PD inh; diaphorase-coupled resazurin reduction, fluorescence, NADPH 10 uM; inhibition, % at 20 µM; hit rate 39% among 820; AID 504862;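 active = average inhibition reaching 50% or more with the compound at 20 µM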;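 also: resorufin red fluorescence formed as diaphorase reduces resazurin using NADPH; 0% = DMSO with enzyme and 100% = DMSO without enzyme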
Diaphorase 30uM: inhibits diaphorase or oxidizes, flagging false PfG6PD hits; shares compounds with PfG6PD inh; Diaphorase/resazurin coupled assay, resorufin fluorescence, 30 uM NADPH; inhibition, % at 20 µM; hit rate 29% among 820; AID 504863;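 active = inhibition averaging 50% or more, tested at 20 µM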;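 also: 0% = DMSO with enzyme and 100% = DMSO wells lacking diaphorase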
* = called active by the depositor; · = no result given.

SMILES | G6PDH counter | HKDC1 inh | TbHK1 inh | Diaph inh CS | PfG6PD inh | PfG6PD confirm | others
COc1ccccc1N1CCN(/N=C/c2ccc(O)c(O)c2)CC1 | 38 | 10 | -20 | 70* | 59* | 46
CC(=O)N(Cc1ccc(F)cc1)C1=C(NCc2ccccc2)C(=O)c2ccccc2C1=O | 51* | 29 | -9 | 34 | 71* | 46
O=S(=O)(c1cccs1)N1CN(Cc2ccco2)c2nc3ccccc3nc21 | · | 2 | -33 | · | 93* | 44
CCOC(=O)c1sc2nc(-c3ccco3)c3c(c2c1N)CC(C)(C)OC3 | 5 | 8 | · | 13 | 64* | 10
CN(C(=O)c1cnc(N2CCN(c3ncccn3)CC2)c2ccccc12)c1ccc(Cl)cc1 | 6 | 1 | -10 | 17 | 98* | 35
O=C(C[n+]1ccc2ccccc2c1)c1cccc2ccccc12 | 4 | 4 | -5 | 45 | 14 | ·
O=c1c2cc(C(F)(F)F)ccc2sn1-c1ccccc1 | · | · | · | · | 128* | 94* | Diaphorase 10uM=-3;Diaphorase 30uM=5
S=C(NNC(=S)Nc1ccc(Cl)cc1)NNc1ccccc1 | · | · | · | · | 73* | 26
CC[n+]1c(C)sc2c3ccsc3ccc21 | 1 | -11 | 0 | 34 | 70* | 27
COc1ccc(CNC(=O)c2sc(=S)n(-c3ccc(OC)cc3)c2N)cc1 | -1 | -14 | 1 | 19 | 63* | -1
CCOC(=O)c1ccc(-c2c(-c3ccccc3OC)oc3ccccc23)cc1F | · | 2 | · | · | 15 | ·
Cc1cc(C)c2c(n1)sc1c(N3CCCCC3)ncnc12 | · | 17 | -11 | · | 70* | 0
Cc1cc(C)c2[nH]c(C(=O)Nc3ccc4c(c3)OCO4)cc2c1 | · | 4 | -1 | · | 61* | 3
COC(=O)CCC(=O)OC1(C)C(=O)C2=CN(CCCOC(C)C)C(c3ccc(OC)cc3)=CC2=C(Br)C1=O (centres undefined) | · | 28 | -34 | · | 82* | 38
CCCCOC(=O)Cn1c(=N)n(CCN2CCOCC2)c2ccccc21 | · | -4 | 3 | · | 0 | ·
COc1c(O)c(O)c2oc(-c3ccccc3)cc(=O)c2c1OC | 21 | 8 | -14 | 49 | 98* | 79* | Diaphorase 10uM=67*;Diaphorase 30uM=30
O=C(CNc1ccccc1)c1ccc([N+](=O)[O-])cc1 | 5 | -13 | 1 | 10 | 64* | 2
O=C(NCc1ccc(F)cc1)C(c1ccccc1)c1ccccc1 | · | -4 | · | · | 0 | ·
CCOc1ccccc1/C=N/NC(=O)c1c(C)nc2ccc(Br)cn12 | · | -3 | · | · | 123* | 98* | Diaphorase 10uM=93*;Diaphorase 30uM=97*
Cc1ccc(-c2nc3c4ccccc4ccn3c2Cc2ccccc2)cc1 | · | · | · | · | 50 | ·
c1ccc(C2=Nn3c(nnc3-c3cc(-c4ccccc4)n[nH]3)SC2)cc1 | -5 | 10 | 32 | 24 | 60* | 11
COc1ccc(C(=O)OCC(=O)Nc2c(C)cccc2C)c(OC)c1OC | · | -5 | · | · | -15 | ·
COC(=O)c1cc(-c2ccc(Cl)cc2)n(-c2ccc(S(N)(=O)=O)cc2)n1 | 6 | 12 | -2 | 7 | -4 | ·
CC1OC(Oc2c(-c3cc(O)c(O)c(O)c3)oc3cc(O)cc(O)c3c2=O)C(O)C(O)C1O (centres undefined) | · | 5 | -31 | · | 31 | ·
Oc1ccc2ccccc2c1-c1sc(Nc2ccccc2)n[n+]1-c1ccc(F)cc1 | · | 11 | · | · | 6 | ·
SMILES | G6PDH counter | HKDC1 inh | TbHK1 inh | Diaph inh CS | PfG6PD inh | PfG6PD confirm | others
CCC1Oc2ccccc2N(CC(=O)NCCc2ccc(OC)c(OC)c2)C1=O (centres undefined) | 1 | -1 | 1 | -6 | 1 | ·
c1ccc2[nH]c(N3CCOCC3)nc2c1 | 0 | -11 | 3 | 7 | -18 | ·
Cc1onc(C(=O)Nc2sc3c(c2C(N)=O)CCCC3)c1[N+](=O)[O-] | · | -2 | -25 | · | 64* | 47
COc1ccc(N2CSC3=C(C#N)C(c4cc(OC)c(OC)cc4OC)CC(=O)N3C2)c(OC)c1 (centres undefined) | 44 | 13 | -18 | 66* | 102* | 74* | Diaphorase 10uM=6;Diaphorase 30uM=7
Oc1cc2c(cc1O)C1c3ccc(O)c(O)c3OCC1(O)C2 (centres undefined) | 32 | 7 | 12 | 78* | 113* | 106* | Diaphorase 10uM=74*;Diaphorase 30uM=47
O=C1CCC[C@@H]2[C@@H](Cc3ccccc3)[C@H](N3CCN(c4ccccc4)CC3)C[C@@H]3CCN1[C@@H]32 | · | 2 | · | · | 107* | 56* | Diaphorase 10uM=60*;Diaphorase 30uM=47
C=CCc1c(C)[nH]c(=S)c(C#N)c1C | 8 | 1 | 17 | 38 | 73* | 56* | Diaphorase 10uM=-13;Diaphorase 30uM=-21
Cc1ccc(S(=O)(=O)N2CCC(C(=O)NCC3CC3)CC2)cc1 | · | -5 | · | · | -18 | ·
CCN1CCN(C(=S)c2ccc(Cl)c(Cl)c2)CC1 | -5 | -2 | -10 | 10 | 59* | 55* | Diaphorase 10uM=24;Diaphorase 30uM=-16
O=C(CSc1nnnn1-c1ccc(Cl)cc1)NNC(=O)c1ccc([N+](=O)[O-])cc1 | 4 | -5 | -5 | 2 | -14 | ·
COC(=O)c1c(NC(=O)c2ccc([N+](=O)[O-])o2)sc2c1CCN(C(C)C)C2 | · | 18 | · | · | 68* | 20
CC(=O)NCc1cc(-c2nn(C)c(=O)c3ccccc23)ccc1C | -2 | 3 | -4 | 11 | -1 | ·
CCOC(=O)C1=C(CSc2nc(-c3ccncc3)ccc2C#N)OC(N)=C(C#N)C1c1ccc(OC)cc1 (centres undefined) | 9 | 11 | -33 | 14 | 59* | 10
CN(CC(=O)O/N=C(\N)c1ccccn1)S(=O)(=O)c1ccc(Br)cc1 | -2 | -11 | 3 | 8 | 3 | ·
Cc1nn(CCC(N)=S)c2nc(-c3cccs3)cc(C(F)(F)F)c12 | -18 | 0 | -25 | 22 | 62* | 7
COC(=O)c1c(C)[nH]c(C(=O)CC#N)c1C | -4 | -8 | -1 | 10 | 13 | ·
Cn1c2ccccc2c(=O)c2cc(C#CC3=CCCCC3)ccc21 | · | 15 | · | · | 33 | ·
Cc1ccc(-c2nc3ccccc3nc2-c2ccccc2)cc1 | · | -1 | · | · | 0 | ·
O=C(Cc1ccccc1)NCC(=O)OCC(=O)c1ccc([N+](=O)[O-])cc1 | -3 | -1 | 6 | 8 | 68* | 67* | Diaphorase 10uM=-2;Diaphorase 30uM=-6
Cc1ccc(S(=O)c2ccc([N+](=O)[O-])c3nonc23)cc1 (centres undefined) | · | · | · | · | 117* | 103* | Diaphorase 10uM=11;Diaphorase 30uM=11
CCOCc1c(C(=O)Nc2ccc(OC)nc2)oc2ccccc12 | · | -3 | · | · | 41 | ·
CCCN=C1N(C)C[C@@H]2[C@@H]3C(=O)N(Cc4ccccc4)C(=O)[C@@H]3[C@](CC)(C(=O)OC)N12 | · | -4 | · | · | -5 | ·
